# Bioassay records (PubChem BioAssay)
# Arrestin-AP2 inh: blocks beta-arrestin peptide binding to AP2 adaptin. FITC-arrestin peptide / GST-AP2 beads, flow cytometry; AP2 beta2 appendage carries R879A mutation. inhibition, % at 10 µM. 340,000 tested, 0.31% active. AID 504490;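 active means inhibition above a set limit, near 3 SD of compounds lacking own fluorescence, cut at about 54% in these data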;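 further: plate controls were DMSO wells for no effect and 5 µM unlabelled arrestin peptide for full effect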
#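 Assay system: GST-AP2 R879A bound to glutathione beads, E. coli-expressed; Medium: PBS with 0.05% Tween 20 and 0.1% BSA; Also added: fluorescein-tagged arrestin peptide at 50 nM final; Timing: 12 min plus 1 h, RT; Measured by: flow cytometry, FL1 (488/535 nm); Evaluation: percent drop in bead-associated FITC signal.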
# ALR inh: inhibitors of human sulfhydryl oxidase ALR | P55789 | purified ALR, DTT oxidation, H2O2 HRP-luminol luminescence | inhibition, % (no concentration beside the values) | 290,000 tested, 3.8% active;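 active means mean replicate inhibition above about 79%, with every replicate also reaching it, limit read from the data; inconclusive means only one of the two criteria met; inactive means mean below limit and not every replicate reaching it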
# PolyA inh: inhibitors of polyadenylation in S. cerevisiae. S. cerevisiae SKY197-pL101 polyadenylation reporter, beta-gal luminescence; efflux-impaired pdr1/pdr3 knockout yeast; score 100 = 6 SD above DMSO. activity score, % at 12 µM. AID 1875. 300,000 tested, 0.02% active;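 active means lowest replicate activity score at least 50, where 100 means six control SD above control mean; inconclusive means lowest score under 50 but half or more replicates reach 50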;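 further: yeast exposed to compound for 9 h at 30 °C; higher score means more reporter readthrough which indicates perturbed polyadenylation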
# NALP1 inh: inhibitors of NALP1 inflammasome in yeast; S. cerevisiae NALP1/ASC/caspase-1 growth, X-gal OD620, 72 h; inhibition, % at 10 µM; 280,000 tested, 0.61% active; in the data active means inhibition mostly above about 24%, no sharp cut-off; inactive means mostly below about 32%
# NLRP3 yeast inh: inhibitors of NALP3 inflammasome in yeast; Yeast reconstituted NLRP3/ASC/caspase-1, beta-gal luminescence, 24 h; inhibition, % at 10 µM; 330,000 tested, 0.39% active;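 active means inhibition of 50% or more; inactive means inhibition below 50%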;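 further: plate controls were induced DMSO wells for no effect and uninduced yeast grown without galactose for full effect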
# DSG3 Ab inh: inhibitors of pemphigus antibody binding to human desmoglein-3 | 310,000 tested, 0.48% active | P32926 | DSG3-coupled beads, scFv-anti-DSG3-GFP binding, flow cytometry; active compounds read low | binding (percent of control), % at 10 µM;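 active means binding more than 3 SD below its plate's average and above zero; inconclusive means below that plate limit but binding exactly zero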;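 further: hits lower antibody fragment binding to DSG3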
# Target sequence (P32926 whole entry, looked up, the tested form may be a part): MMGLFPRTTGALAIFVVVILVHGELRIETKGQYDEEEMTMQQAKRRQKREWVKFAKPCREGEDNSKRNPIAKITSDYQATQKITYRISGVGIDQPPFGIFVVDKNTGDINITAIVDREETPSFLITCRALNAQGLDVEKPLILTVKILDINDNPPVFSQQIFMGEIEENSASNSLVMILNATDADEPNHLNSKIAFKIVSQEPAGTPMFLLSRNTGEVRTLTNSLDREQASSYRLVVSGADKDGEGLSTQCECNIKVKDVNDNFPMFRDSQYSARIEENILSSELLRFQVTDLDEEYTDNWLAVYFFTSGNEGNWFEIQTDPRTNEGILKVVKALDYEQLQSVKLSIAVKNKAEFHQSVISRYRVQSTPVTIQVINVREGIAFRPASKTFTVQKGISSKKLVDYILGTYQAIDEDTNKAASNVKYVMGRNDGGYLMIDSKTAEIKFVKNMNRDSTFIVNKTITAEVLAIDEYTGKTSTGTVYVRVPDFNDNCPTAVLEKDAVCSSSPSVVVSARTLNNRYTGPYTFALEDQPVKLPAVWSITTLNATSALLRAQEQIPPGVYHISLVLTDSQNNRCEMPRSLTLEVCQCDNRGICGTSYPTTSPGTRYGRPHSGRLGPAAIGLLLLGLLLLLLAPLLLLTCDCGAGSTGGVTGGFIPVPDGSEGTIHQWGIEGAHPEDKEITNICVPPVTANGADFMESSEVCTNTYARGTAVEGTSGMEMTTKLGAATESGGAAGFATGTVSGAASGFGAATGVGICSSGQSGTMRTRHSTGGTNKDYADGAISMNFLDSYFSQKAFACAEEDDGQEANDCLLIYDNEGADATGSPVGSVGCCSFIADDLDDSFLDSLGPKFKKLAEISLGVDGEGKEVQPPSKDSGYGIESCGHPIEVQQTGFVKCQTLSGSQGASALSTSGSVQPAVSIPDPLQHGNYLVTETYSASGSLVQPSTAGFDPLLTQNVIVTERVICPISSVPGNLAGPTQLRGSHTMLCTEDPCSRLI
# Arr-AP2 CP1: human beta-arrestin and AP2 interaction inhibition, cherry pick; shares compounds with Arrestin-AP2 inh; GST-AP2 beads, FITC arrestin peptide binding, flow cytometry; GST-fused beta2-adaptin appendage, R879A mutant; 1,300 tested, 2% active; inhibition, % at 10 µM;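 active means inhibition above a set limit, roughly 3 SD of non-fluorescent compound noise, cut at about 38% in these data; inactive means inhibition at or below that limit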;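 further: loss of bead fluorescence from 50 nM FITC arrestin peptide bound to appendage; 0% = negative control wells and 100% = excess unlabelled arrestin peptide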
# GST GSH counter: GST-GSH bead binding interference, counter-screen; shares compounds with Arrestin-AP2 inh; GST-fluorescein binding to GSH beads, fluorescence; inhibition, % at 10 µM; 1,300 tested, 2% active; AID 588338;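 active means inhibition above 50%, about 3 SD of the inhibition seen with non-fluorescent compounds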;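 further: fluorescein maleimide labelled GST captured on 4 micron glutathione beads; higher means more loss of bead fluorescence from quenching or blocked binding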
# * hit, by the source's call; ? = inconclusive; . = no result shown. An excerpt weighted towards active compounds, which were near 4.6% of everything screened.
SMILES,Arrestin-AP2 inh,ALR inh,PolyA inh,NALP1 inh,NLRP3 yeast inh,DSG3 Ab inh,Arr-AP2 CP1,GST GSH counter
CC1CCN(S(=O)(=O)c2cc(C(=O)N3CCN(c4ccccc4)CC3)ccc2Br)CC1,.,.,.,.,.,101.0,.,.
CCOc1ccc(Cc2noc3c2C(=O)CC(C)(C)C3)cc1OCC,56.9*,-11.3,-10.7,-2.3,15.9,109.6,8.9,-3.6
COCc1cc(C)nc(SCC(=O)Nc2ccccc2N2CCOCC2)c1C#N,7.1,2.2,21.1,1.6,6.9,.,.,.
Cc1nc2c(F)c(F)c(C(F)(F)F)c(F)c2[nH]1,-8.5,-1.1,-3.6,14.0,20.2,100.5,.,.
N#Cc1cccc(NC(=O)CN2CCN(Cc3ccccc3)CC2)c1,-1.2,-40.1,3.1,12.4,17.7,85.6,.,.
CC(=O)Nc1ccc(NC(=O)C(C)OC(=O)c2ccc3[nH]c(C)c(C)c3c2)cc1 (stereo unspecified),57.0*,5.2,12.7,.,6.3,101.6,-6.7,-5.8
CCN1CCN(CCNC(=O)C2CCCN(Cc3nc(-c4cccc(Cl)c4)oc3C)C2)CC1 (stereo unspecified),4.3,-9.2,-2.4,-10.6,16.3,111.3,.,.
CC1CCCC(C)N1C(=O)COC(=O)CSc1ccc([N+](=O)[O-])cc1 (stereo unspecified),75.4*,.,.,.,7.1,94.1,-6.0,-5.4
CCOc1ccc(CCNC(=O)c2nnc(CS(=O)(=O)c3ccccc3)o2)cc1OCC,5.1,.,12.6,8.8,12.1,111.8,.,.
O=C(COc1ccccc1F)Nc1c2c(nn1-c1ccccc1)CS(=O)(=O)C2,-2.2,-12.7,-15.5,3.6,7.0,.,.,.
CC(C)c1ccc(C(C(C(=O)c2ccccc2)N2CCOCC2)N2CCOCC2)cc1 (stereo unspecified),25.9,.,.,.,.,93.1,.,.
Cc1ccc(C(=O)NCC(=O)OCC(=O)c2c(N)n(C)c(=O)n(C)c2=O)s1,74.7*,-2.8,5.2,-10.0,9.8,99.3,-11.5,2.6
Nc1ccc2c3c(ccc([N+](=O)[O-])c13)CC2,.,.,.,.,.,101.3,.,.
COc1ccc(Nc2cc(Nc3cc(OC)c(OC)c(OC)c3)ncn2)cc1,-17.8,-32.4,0.8,13.6,-1.8,96.5,.,.
O=C(OCc1ccc(F)cc1)c1ccc2c(c1)-c1ccccc1C2=O,94.1*,-5.0,-0.6,4.8,21.0,106.6,0.1,-3.3
CCOC(=O)N1CCN(C(=O)CCSCCc2ccncc2)CC1,56.8*,-13.9,2.8,-7.3,12.8,98.9,-5.5,-6.5
CC(=O)Nc1nc2n(n1)C(c1ccccc1)C=C(c1ccccc1)N2 (stereo unspecified),7.4,20.6,1.6,-14.2,2.9,109.7,.,.
CCNC(=O)/C(C#N)=C/c1c(N2CCCCCC2)nc2c(C)cccn2c1=O,2.8,18.6,0.6,16.5,9.4,100.5,.,.
Cn1c(N)c(C(=O)COC(=O)c2cncc(Br)c2)c(=O)n(C)c1=O,60.8*,-8.4,-21.0,14.5,9.9,.,-8.8,5.9
O=C(NCC1(N2CCCCC2)CCCCC1)c1cccc(NS(=O)(=O)c2ccccc2)c1,-6.7,-12.1,-15.4,.,10.2,101.3,.,.
COc1ccc2nc(C)cc(SCC(=O)N/N=C/c3cccc4ccccc34)c2c1,-3.3,-0.1,21.4,36.6,15.2,93.5,.,.
Cc1cn(CC(=O)NCC2CCCO2)c(=O)[nH]c1=O (stereo unspecified),35.1,.,.,.,.,111.7,.,.
Cc1cc(NC(=O)COC(=O)CCS(=O)(=O)c2cc(Cl)ccc2Cl)no1,57.5*,16.5,9.3,-3.8,16.7,108.0,-10.6,11.1
CN(C)C(CNC(=O)CNC(=O)c1ccc2ccccc2c1)c1ccccc1 (stereo unspecified),58.6*,-2.5,-4.7,17.9,18.5,94.6,14.3,-0.4
COc1ccc(CC(=O)N(C)Cc2ccc(Cl)cc2)cc1S(=O)(=O)N1CCOCC1,63.8*,-5.2,7.5,.,-10.0,111.9,15.7,-0.2
SMILES,Arrestin-AP2 inh,ALR inh,PolyA inh,NALP1 inh,NLRP3 yeast inh,DSG3 Ab inh,Arr-AP2 CP1,GST GSH counter
CCCn1c(SCC(=O)N2CCCCC2)nnc1C(C)C,56.0*,1.8,-10.2,-5.0,3.0,102.6,-5.0,-0.6
COc1ccc(CC(NC(C)=O)C(=O)NC2CCN(c3nc(C)cc(C)c3C#N)CC2)cc1 (stereo unspecified),54.5*,.,15.5,-1.2,10.7,100.9,0.0,-1.4
Cc1ccc2nc3c(c(C(=O)OCC(=O)NC4CCS(=O)(=O)C4)c2c1)CCCC3 (stereo unspecified),57.0*,-2.4,-4.9,-7.1,10.2,97.0,1.7,-3.4
Cn1c2ccccc2c2ccc3c(c21)C(=O)C=CC3=O,69.6*,.,.,.,.,78.8,55.5*,1.8
O=C(Cc1ccc(Cl)cc1)Nc1ccc(C(=O)N2CCOCC2)cc1,45.9,-3.8,-10.3,-5.5,23.6,100.4,.,.
Cc1cccc2c1ncc1c(=O)n(-c3ccccc3)[nH]c12,-2.1,-5.7,14.8,12.0,19.9,95.1,.,.
O=c1c2c3c(sc2nc2n1CCCCC2)CCC3,104.3*,-2.9,-3.0,24.8,10.1,98.5,-2.6,-4.7
C=CCCC(=O)N1C[C@H]2CON(C)[C@H]2C[C@H]1c1ccc(Br)cc1,.,.,.,.,.,96.5,.,.
Cc1ccccc1/C=N\NC(=O)c1ccc(Cn2cccn2)o1,-0.6,-6.2,9.9,26.3,12.9,88.2,.,.
CSc1nnc(-c2cc3c(s2)-c2ccccc2CC3)o1,-7.8,-10.2,-31.8,46.6,37.2,95.0,.,.
O=C(COC(=O)/C=C/c1cccc(C(F)(F)F)c1)Nc1cccc2ccccc12,91.0*,-5.0,4.9,0.0,6.0,95.7,-11.4,-2.2
Cc1cc2cc(NC(=O)c3ccco3)ccc2[nH]1,99.6*,10.3,1.8,.,14.6,90.6,-11.5,-2.0
Oc1c(Cl)cc(Cl)c2cccnc12,9.2,.,-3.1,15.5,.,107.3,.,.
CC(=O)Nc1ccc(OCC(=O)N2CCC(Cc3ccccc3)CC2)cc1,6.8,-9.9,-3.1,-5.0,-2.9,117.2,.,.
O=c1[nH]n(Cc2ccccc2)c2ccccc12,59.4*,98.6*,-1.1,-5.7,19.0,118.5,0.6,-1.1
Cc1cc(=O)[nH]c(-c2cccnc2)n1,62.6*,-5.1,11.1,15.3,11.4,100.4,-2.7,-6.0
COC(=O)CNC(=O)C12CC3(C)CC(C)(CC(C)(C3)C1)C2,59.3*,7.4,-2.5,16.6,15.4,110.8,-6.7,-0.8
